Experimental data published in PubChem BioAssay AID588798 (Johns Hopkins Ion Channel Center, 2011).
Calls of active or inactive are those of the source.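 The calls were made as follows: active = peak inhibition of the KCNQ2 potassium channel above 30% at some tested dose, plus a fitted dose response curve; inactive = no inhibition at any dose, or no curve.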

Biological target: Potassium voltage-gated channel subfamily KQT member 2 (Rattus norvegicus) (UniProt O88943)
Assay: KCNQ2 potassium flux blockade – cell-based, FluxOR thallium flux, CRC set 3, selectivity assay for KCNK9 inhibitor project, SAR follow-up (AID 588798)
Conditions: KCNQ2-expressing cells, FluxOR thallium flux fluorescence; for thallium flux ratio, lower = inhibition: at 30 µM (top of the series)
Summary of the method: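 Schedule: 90 min dye load, 20 min compound exposure, room temperature. Assay system: KCNQ2-expressing CHO cells. Replication: duplicate or more. Compound dosing: concentration-response series. Evaluation: normalised fluorescence change ratio and IC50. Detection: kinetic thallium-flux fluorescence with FluxOR dye, 10 s baseline, 110 s post-stimulus.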

Sequence of Potassium voltage-gated channel subfamily KQT member 2 (Rattus norvegicus) (O88943 whole entry, looked up): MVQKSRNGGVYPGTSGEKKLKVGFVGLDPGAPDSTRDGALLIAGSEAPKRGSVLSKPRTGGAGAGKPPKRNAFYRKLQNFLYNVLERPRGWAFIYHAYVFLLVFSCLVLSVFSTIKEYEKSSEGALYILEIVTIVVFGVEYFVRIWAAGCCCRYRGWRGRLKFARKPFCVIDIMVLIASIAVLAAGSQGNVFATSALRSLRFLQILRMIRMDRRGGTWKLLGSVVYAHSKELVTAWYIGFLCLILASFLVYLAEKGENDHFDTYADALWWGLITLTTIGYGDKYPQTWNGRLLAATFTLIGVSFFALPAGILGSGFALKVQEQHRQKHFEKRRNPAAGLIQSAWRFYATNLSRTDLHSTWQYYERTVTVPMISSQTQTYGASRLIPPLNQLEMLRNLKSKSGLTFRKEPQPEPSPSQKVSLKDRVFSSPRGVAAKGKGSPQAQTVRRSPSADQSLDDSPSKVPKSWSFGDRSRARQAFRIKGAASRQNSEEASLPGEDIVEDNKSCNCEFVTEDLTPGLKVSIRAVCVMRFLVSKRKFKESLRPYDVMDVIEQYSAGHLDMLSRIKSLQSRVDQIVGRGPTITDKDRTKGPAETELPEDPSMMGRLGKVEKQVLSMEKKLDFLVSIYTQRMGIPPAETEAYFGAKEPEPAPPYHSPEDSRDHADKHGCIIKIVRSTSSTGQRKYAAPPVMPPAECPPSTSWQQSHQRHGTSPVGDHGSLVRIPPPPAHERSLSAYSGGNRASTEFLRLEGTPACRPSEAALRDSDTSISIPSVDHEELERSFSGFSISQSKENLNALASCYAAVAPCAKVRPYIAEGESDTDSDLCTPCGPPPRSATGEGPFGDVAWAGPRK

| Compound | thallium flux ratio, lower = inhibition | IC50 |
| --- | --- | --- |
| CSc1nnc(-c2ccco2)n1C(C)C1CC2CCC1C2 (stereo not drawn) | inactive | – |
| CC(C1CC2CCC1C2)N(C)C(=O)c1ccco1 (stereo not drawn) | inactive | – |
| CC(C)c1ccccc1C(=O)Nc1cccc(NC(=O)c2ccccc2OC(F)(F)F)c1 | inactive | – |
| COc1cccc(-c2n[nH]c(=S)n2C(C)C2CC3CCC2C3)c1OC (stereo not drawn) | inactive | – |
| C[C@H](C1CCCCC1)n1c(-c2ccco2)n[nH]c1=S | inactive | – |
| CC(C1CC2CCC1C2)n1cnnc1-c1ccco1 (stereo not drawn) | inactive | – |
| COc1ccc(C(=O)CSc2nnc(-c3ccco3)n2C(C)C2CC3CCC2C3)cc1 (stereo not drawn) | inactive | – |
| CC(C1CC2CCC1C2)n1c(-c2cccc(F)c2)n[nH]c1=S (stereo not drawn) | inactive | – |
| CC(C1CC2CCC1C2)n1c(SCC(=O)c2ccc3c(c2)OCO3)nnc1-c1ccco1 (stereo not drawn) | inactive | – |
| COc1ccccc1C(=O)Nc1cc(NC(=O)c2ccccc2C(C)C)ccc1F | inactive | – |
| CC(C1CC2CCC1C2)n1c(-c2cccc(N(C)C)c2)n[nH]c1=S (stereo not drawn) | inactive | – |
| CC(NC(=O)c1ccco1)C1CC2CCC1C2 (stereo not drawn) | inactive | – |
| S=c1[nH]nc(-c2ccco2)n1C1CC2CCC1C2 (stereo not drawn) | inactive | – |
| CC(C1CC2CCC1C2)n1c(-c2ccco2)nnc1C(F)(F)F (stereo not drawn) | inactive | – |
| CC(C1CC2CCC1C2)n1c(SCC#N)nnc1-c1cccs1 (stereo not drawn) | inactive | – |
| COc1ccc(CCSc2nnc(-c3ccco3)n2C(C)C2CC3CCC2C3)cc1OC (stereo not drawn) | inactive | – |
| CC(c1cccc2ccccc12)n1c(-c2ccco2)n[nH]c1=S (stereo not drawn) | inactive | – |
| CC(C1CC2CCC1C2)n1c(-c2cccnc2)n[nH]c1=S (stereo not drawn) | inactive | – |
| COc1cc(OC)cc(-c2n[nH]c(=S)n2C(C)C2CC3CCC2C3)c1 (stereo not drawn) | inactive | – |
| COc1cccc(-c2nnc(S(C)(=O)=O)n2C(C)C2CC3CCC2C3)c1 (stereo not drawn) | inactive | – |
| CC(C1C2CCC1CC2)n1c(-c2ccco2)n[nH]c1=S (stereo not drawn) | inactive | – |
| CC(C1CCCCC1)n1c(-c2ccco2)n[nH]c1=S (stereo not drawn) | inactive | – |

| Compound | thallium flux ratio, lower = inhibition | IC50 |
| --- | --- | --- |
| CC(CCC1CCCC1)n1c(-c2ccco2)n[nH]c1=S (stereo not drawn) | inactive | – |
| CC(C1CC2CCC1C2)n1c(-c2ccco2)n[nH]c1=S (stereo not drawn) | inactive | – |
| COc1cccc(Cc2n[nH]c(=S)n2C(C)C2CC3CCC2C3)c1 (stereo not drawn) | inactive | – |
| CC(CC1CC2CCC1C2)n1c(-c2ccco2)n[nH]c1=S (stereo not drawn) | inactive | – |
| CC(C1CC2CCC1C2)n1c(-c2ccc(N(C)C)cc2)n[nH]c1=S (stereo not drawn) | inactive | – |
| CC(C1CC2CCC1C2)n1c(SCc2ccccc2)nnc1-c1ccco1 (stereo not drawn) | – | 18 µM |
| S=c1[nH]nc(-c2ccco2)n1CC1CC2CCC1C2 (stereo not drawn) | inactive | – |
| CC(C1CC2CCC1C2)n1c(-c2ccncc2)n[nH]c1=S (stereo not drawn) | inactive | – |
| COc1ccccc1C(=O)Nc1cccc(NC(=O)c2cccc3ccccc23)c1 | inactive | – |
| CC(C1CC2CCC1C2)n1c(SCC(=O)c2ccc(Cl)c(Cl)c2)nnc1-c1ccco1 (stereo not drawn) | inactive | – |
| CC(C)Oc1ccccc1C(=O)Nc1cccc(NC(=O)c2ccccc2OC(F)(F)F)c1 | inactive | – |
| CC(C1CC2CCC1C2)n1c(SCC(=O)c2ccccc2)nnc1-c1ccco1 (stereo not drawn) | inactive | – |
| COc1ccc(C(=O)CSc2nnc(-c3ccco3)n2C(C)C2CC3CCC2C3)cc1OC (stereo not drawn) | inactive | – |
| CC(C1CC2CCC1C2)n1c(SC(F)F)nnc1-c1ccco1 (stereo not drawn) | inactive | – |
| CC(C1CC2CCC1C2)n1c(-c2ccco2)n[nH]c1=O (stereo not drawn) | inactive | – |
| CC(C1CC2CCC1C2)n1c(-c2cccs2)n[nH]c1=S (stereo not drawn) | inactive | – |
| C[C@@H](C1CCCCC1)n1c(-c2ccco2)n[nH]c1=S | inactive | – |
| COc1cccc(C(=O)CSc2nnc(-c3ccco3)n2C(C)C2CC3CCC2C3)c1 (stereo not drawn) | inactive | – |
| CC(C1CC2CCC1C2)n1c(-c2ccccc2F)n[nH]c1=S (stereo not drawn) | inactive | – |
| CC(C1CC2CCC1C2)n1c(-c2ccccn2)n[nH]c1=S (stereo not drawn) | inactive | – |
| CC(C1CC2CCC1C2)n1c(-c2cccn2C)n[nH]c1=S (stereo not drawn) | inactive | – |
